# Test results from ChEMBL document CHEMBL3244366, “Synthesis and biochemical evaluation of inhibitors of estrogen biosynthesis” (J Med Chem, 1978).
# Key:
# [1] = target: T1, Aromatase (Homo sapiens, UniProt P11511); test: Inhibition of human placental microsomal aromatase assessed as inhibition of [C14]estrone/[C14]estradiol formation using 1.25 uM [C14]androstenedione substrate at 6.25 uM by liquid scintillation counting
# T1 sequence (P11511 whole entry): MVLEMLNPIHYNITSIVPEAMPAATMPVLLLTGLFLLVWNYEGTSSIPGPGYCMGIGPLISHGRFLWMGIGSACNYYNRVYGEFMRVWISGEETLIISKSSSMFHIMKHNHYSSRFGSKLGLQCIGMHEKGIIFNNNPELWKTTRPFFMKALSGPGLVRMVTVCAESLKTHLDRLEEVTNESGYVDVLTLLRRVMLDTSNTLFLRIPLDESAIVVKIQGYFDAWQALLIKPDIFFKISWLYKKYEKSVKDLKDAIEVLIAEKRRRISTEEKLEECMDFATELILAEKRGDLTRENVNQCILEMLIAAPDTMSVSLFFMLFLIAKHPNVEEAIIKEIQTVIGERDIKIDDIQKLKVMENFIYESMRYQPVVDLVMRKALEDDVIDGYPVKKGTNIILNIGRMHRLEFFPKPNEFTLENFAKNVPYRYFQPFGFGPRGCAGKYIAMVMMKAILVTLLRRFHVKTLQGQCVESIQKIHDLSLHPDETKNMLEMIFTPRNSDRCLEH
# How it was run: (§1)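 Screen, run in duplicate: [14C]androstenedione 1.25 μM with inhibitor at 6.25 or 12.5 μM, human placental microsomes (0.25 mg protein/3.0 mL), NADPH-generating system (NADP+ 1.71 mM, glucose 6-phosphate 2.85 mM, G6PDH) in 0.1 M phosphate pH 7.0. 5 min preincubation, then 15.0 min at 37 °C; estrogens separated on alumina TLC and counted; expressed as percent inhibition versus uninhibited controls.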
# [2] = target: T1, Aromatase; test: Inhibition of human placental microsomal aromatase assessed as inhibition of [C14]estrone/[C14]estradiol formation using 1.25 uM [C14]androstenedione substrate at 12.5 uM by liquid scintillation counting; how it was run: as §1
# [3] = target: T1, Aromatase; test: Competitive inhibition of human placental microsomal aromatase assessed as [C14]estrone/[C14]estradiol formation using [C14]androstenedione substrate by liquid scintillation counting
# How it was run: (§2)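 Twice-washed human term placental microsomes (0.25 mg protein) in 3.5 mL 0.1 M sodium phosphate pH 7.0 with NADP+ 1.71 mM, glucose 6-phosphate 2.85 mM, G6PDH 1.0 unit; [14C]androstenedione 0.075–0.515 μM plus one inhibitor level; 37 °C, 8.0 min (<10% product). Estrogens extracted with ethyl acetate, alumina TLC, counted; duplicates; apparent Ki and inhibition type from weighted Lineweaver-Burk.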
# [4] = target: T1, Aromatase; test: Apparent inhibition of human placental microsomal aromatase assessed as [C14]estrone/[C14]estradiol formation using 0.075 to 0.515 uM [C14]androstenedione substrate by liquid scintillation counting; conditions: read-out: Ki(app); how it was run: as §2
SMILES,inhibition at 6.25 µM [1],inhibition at 12.5 µM [2],inhibition (INH) [3],Ki [4]
COc1ccc(S[C@@H]2CC3=CC(=O)CC[C@]3(C)[C@H]3CC[C@]4(C)C(=O)CC[C@H]4[C@H]23)cc1,35.3%,64.9%,–,–
C[C@]12CCC(=O)C=C1C[C@@H](Sc1ccc(N)cc1)[C@@H]1[C@@H]2CC[C@]2(C)C(=O)CC[C@@H]12,55.6%,95%,Active,18 nM
CCCCS[C@@H]1CC2=CC(=O)CC[C@]2(C)[C@H]2CC[C@]3(C)C(=O)CC[C@H]3[C@H]12,62.4%,74.1%,Active,57 nM
C[C@]12CCC(=O)C=C1C[C@@H](SCCc1ccccc1)[C@@H]1[C@@H]2CC[C@]2(C)C(=O)CC[C@@H]12,75.7%,82.8%,Active,62 nM
CCOC(=O)CS[C@@H]1CC2=CC(=O)CC[C@]2(C)[C@H]2CC[C@]3(C)C(=O)CC[C@H]3[C@H]12,–,72.4%,–,–
C[C@@]12C(=CC(=O)C[C@@H]1SCc1ccccc1)CC[C@@H]1[C@@H]2CC[C@]2(C)C(=O)CC[C@@H]12,20.8%,15.5%,–,–
CCN(CC)c1ccc(CS[C@@H]2CC3=CC(=O)CC[C@]3(C)[C@H]3CC[C@]4(C)C(=O)CC[C@H]4[C@H]23)cc1,45.1%,42.3%,–,–
C[C@]12CCC(=O)C=C1C[C@@H](SCc1ccccc1)[C@@H]1[C@@H]2CC[C@]2(C)C(=O)CC[C@@H]12,66.7%,84.1%,Active,69 nM
CCN(CC)c1ccc(CS[C@H]2CC(=O)C=C3CC[C@@H]4[C@H](CC[C@]5(C)C(=O)CC[C@@H]45)[C@]32C)cc1,32.2%,36.3%,–,–
COc1ccc(CS[C@@H]2CC3=CC(=O)CC[C@]3(C)[C@H]3CC[C@]4(C)C(=O)CC[C@H]4[C@H]23)cc1,64%,63%,Active,31 nM
C[C@@]12C(=CC(=O)C[C@@H]1Sc1ccccc1)CC[C@@H]1[C@@H]2CC[C@]2(C)C(=O)CC[C@@H]12,21.2%,24.2%,–,–
C[C@]12CCC(=O)C=C1C[C@@H](SCCCc1ccccc1)[C@@H]1[C@@H]2CC[C@]2(C)C(=O)CC[C@@H]12,68.4%,66.4%,–,–
C[C@]12CCC(=O)C=C1C[C@@H](Sc1ccccc1)[C@@H]1[C@@H]2CC[C@]2(C)C(=O)CC[C@@H]12,45.3%,46.7%,–,–
